Measured values published in ChEMBL document CHEMBL4725435, “Second Generation of Zafirlukast Derivatives with Improved Activity against the Oral Pathogen Porphyromonas gingivalis” (ACS Med Chem Lett, 2020).
The source made the active and inactive calls. The rule behind the calls is not given here.

Assays:
Porphyromonas gingivalis [1] = assay: Antibacterial activity against Porphyromonas gingivalis 381 assessed as bacterial growth inhibition at 50 uM treated for 24 hrs by WST1 assay relative to control; type: functional; settings: read-out: GI
Summary of the method: (§1)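 P. gingivalis 381 read by colorimetric WST-1 after 24 h. Derivatives were tested at 1, 10 and 100 μM. Tetracycline was run at 2.81 μM and ZAF at 25 and 50 μM as positive controls, with DMSO as negative control. Percent growth inhibition is versus medium-only cultures. Derivatives had 6 independent replicates per condition; controls had 36.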

[2] = Cytotoxicity against hTERT-immortalized human OKF6 cells assessed as reduction in cell density at 25 uM incubated for 24 hrs by trypan blue dye based light inverted microscopic analysis; settings: okf6, 24 h
Summary of the method: (§2)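 OKF6 cells were imaged by microscopy after 24 h treatment, with derivatives at 10 μM, to judge cell morphology and density from whole-well images. Medium-only and DMSO wells served as negative controls. Staurosporine 8 μM and ZAF 25 μM served as positive controls.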

[3] = Cytotoxicity against hTERT-immortalized human OKF6 cells assessed as small and rounded cell morphology at 25 uM incubated for 24 hrs by trypan blue dye based light inverted microscopic analysis; settings: okf6, 24 h; summary of the method: as §2
Porphyromonas gingivalis [4] = assay: Antibacterial activity against Porphyromonas gingivalis 381 assessed as bacterial growth inhibition at 25 uM treated for 24 hrs by WST1 assay relative to control; type: functional; settings: read-out: GI; summary of the method: as §1
Porphyromonas gingivalis [5] = assay: Antibacterial activity against Porphyromonas gingivalis 381 assessed as bacterial growth inhibition at 1 uM treated for 24 hrs by WST1 assay relative to control; type: functional; settings: read-out: GI; summary of the method: as §1
Veillonella parvula = assay: Antibacterial activity against Veillonella parvula ATCC 10790 assessed as bacterial growth inhibition at 1 to 100 uM treated for 24 hrs by WST1 assay; type: functional, organism-based; settings: dose microM 1-100, time 24.0 hrs
Summary of the method: (§3)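 WST-1 colorimetric growth assay across oral bacterial species, 24 h exposure. DMSO as negative control. Positive controls were ZAF at 25 and 50 μM, or penicillin/streptomycin 1X (100 U/mL penicillin, 100 μg/mL streptomycin). Percent growth inhibition is relative to cultures in medium only, averaged from six independent replicates per condition.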

[6] = Cytotoxicity against hTERT-immortalized human OKF6 cells assessed as small and rounded cell morphology at 10 uM incubated for 24 hrs by trypan blue dye based light inverted microscopic analysis; settings: okf6, 24 h
Summary of the method: (§4)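 Immortalized oral keratinocytes (OKF6/hTERT) were exposed for 24 h to test compounds at 10 μM. Controls were staurosporine at 8 μM or zafirlukast at 25 μM (positive) and medium only or DMSO (negative). Whole-well microscope images were then scored qualitatively for cell density and morphology (size, shape, spacing between cells).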

Porphyromonas gingivalis [7] = assay: Antibacterial activity against Porphyromonas gingivalis 381 assessed as bacterial growth inhibition at 10 uM treated for 24 hrs by WST1 assay relative to control; type: functional; settings: read-out: GI; summary of the method: as §1
[8] = Cytotoxicity against hTERT-immortalized human OKF6 cells assessed as cell viability at 1 uM incubated for 24 hrs by Annexin V-FITC/propidium iodide staining based flow cytometric analysis relative to control; settings: read-out: Activity
Summary of the method: (§5)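 OKF6/hTERT oral keratinocytes were treated for 24 h, then apoptosis and necrosis were assessed by flow cytometry. DMSO served as negative control; staurosporine 8 μM and ZAF 25 μM served as positive controls. Data come from two independent experiments run in duplicate, with at least 10,000 events analysed per condition.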

Porphyromonas gingivalis [9] = assay: Bactericidal activity against Porphyromonas gingivalis 381 assessed as growth inhibition at 100 uM treated for 24 hrs under anaerobic conditions followed by culturing in blood agar plate and measured after 5 days of incubation in an anaerobic chamber by CFU assay relative to control; type: functional; settings: read-out: GI
Summary of the method: (§6)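 P. gingivalis 381 was exposed in media for 24 h at 1, 10 or 100 μM, then grown on blood agar plates for 5 days under anaerobic conditions and counted as CFUs/mL. Percent inhibition = 100 × [CFUs/mL control − CFUs/mL experimental]/CFUs/mL control, versus medium-only bacteria. Six independent replicates per condition for test compounds, 12 for controls (tetracycline 2.81 μM, ZAF 25/50 μM, DMSO).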

Porphyromonas gingivalis [10] = assay: Antibacterial activity against Porphyromonas gingivalis 381 assessed as bacterial growth inhibition at 100 uM treated for 24 hrs by WST1 assay relative to control; type: functional; settings: read-out: GI; summary of the method: as §1
[11] = system: Aggregatibacter actinomycetemcomitans; assay: Antibacterial activity against Aggregatibacter actinomycetemcomitans JP2 assessed as bacterial growth inhibition at 1 to 100 uM treated for 24 hrs by WST1 assay; type: functional, organism-based; settings: dose microM 1-100, time 24.0 hrs; summary of the method: as §3
[12] = Cytotoxicity against hTERT-immortalized human OKF6 cells assessed as cell viability at 10 uM incubated for 24 hrs by Annexin V-FITC/propidium iodide staining based flow cytometric analysis relative to control; settings: read-out: Activity; summary of the method: as §5
Porphyromonas gingivalis [13] = assay: Bactericidal activity against Porphyromonas gingivalis 381 assessed as growth inhibition at 1 uM treated for 24 hrs under anaerobic conditions followed by culturing in blood agar plate and measured after 5 days of incubation in an anaerobic chamber by CFU assay relative to control; type: functional, organism-based; summary of the method: as §6
[14] = Cytotoxicity against hTERT-immortalized human OKF6 cells assessed as reduction in cell density at 10 uM incubated for 24 hrs by trypan blue dye based light inverted microscopic analysis; settings: okf6, 24 h; summary of the method: as §2
Porphyromonas gingivalis [15] = assay: Bactericidal activity against Porphyromonas gingivalis 381 assessed as growth inhibition at 10 uM treated for 24 hrs under anaerobic conditions followed by culturing in blood agar plate and measured after 5 days of incubation in an anaerobic chamber by CFU assay; type: functional, organism-based; summary of the method: as §6
Porphyromonas gingivalis [16] = assay: Antibacterial activity against Porphyromonas gingivalis 381 assessed as bacterial growth inhibition at 2.81 uM treated for 24 hrs by WST1 assay relative to control; type: functional; settings: read-out: GI; summary of the method: as §1
[17] = Cytotoxicity against hTERT-immortalized human OKF6 cells assessed as large and flattened cell morphology at 10 uM incubated for 24 hrs by trypan blue dye based light inverted microscopic analysis; settings: okf6, 24 h; summary of the method: as §2
Porphyromonas gingivalis [18] = assay: Antibacterial activity against Porphyromonas gingivalis 381 assessed as bacterial growth inhibition at 1 to 100 uM treated for 24 hrs by WST1 assay relative to control; type: functional; summary of the method: as §1
[19] = Cytotoxicity against hTERT-immortalized human OKF6 cells assessed as reduction in cell density at 8 uM incubated for 24 hrs by trypan blue dye based light inverted microscopic analysis; settings: okf6, 24 h; summary of the method: as §4
[20] = Cytotoxicity against hTERT-immortalized human OKF6 cells assessed as small and rounded cell morphology at 8 uM incubated for 24 hrs by trypan blue dye based light inverted microscopic analysis; settings: okf6, 24 h; summary of the method: as §4
[21] = dose microM 1-100, time 24.0 hrs

Row | Structure (SMILES) | inhibition of growth at 1 µM (Porphyromonas gingivalis [5]) | growth inhibition (GI) (Veillonella parvula) | inhibition of growth at 10 µM (Porphyromonas gingivalis [7]) | viability at 24 h, 1 µM [8] | inhibition of growth at 100 µM (Porphyromonas gingivalis [9]) | inhibition of growth at 100 µM (Porphyromonas gingivalis [10]) | growth inhibition (GI) [11] | viability at 24 h, 10 µM [12] | Activity [14] | Activity (Porphyromonas gingivalis [15]) | further results
1 | COc1cc(C(=O)NS(=O)(=O)c2ccccc2C)ccc1Cc1cn(C)c2ccc(NC(=O)OC3CCCC3)cc12 [ZAFIRLUKAST] |  |  |  |  |  |  |  |  |  |  | inhibition of growth at 50 µM (Porphyromonas gingivalis [1]): 68%; Activity [2]: Toxic; Activity [3]: Toxic; inhibition of growth at 25 µM (Porphyromonas gingivalis [4]): 70%
2 | COc1ccc(Cc2cn(C)c3ccc([N+](=O)[O-])cc23)cc1C(=O)NS(=O)(=O)c1cccc(F)c1 | 53% | inactive | 59% | 76% | 100% | 58% | inactive | 49% | Toxic | Active | Activity [6]: Toxic; Activity (Porphyromonas gingivalis [13]): Active
3 | COc1ccc(Cc2cn(C)c3ccccc23)cc1C(=O)NS(=O)(=O)c1ccccc1F |  |  |  |  |  | 55% |  |  |  |  | 
4 | COc1ccc(Cc2cn(C)c3ccc([N+](=O)[O-])cc23)cc1C(=O)NS(=O)(=O)c1ccccc1F | 53% |  | 59% |  |  | 58% |  |  |  |  | 
5 | COc1ccc(Cc2cn(C)c3ccccc23)cc1C(=O)NS(=O)(=O)c1ccccc1C | 16% |  | 56% |  |  | 74% |  |  |  |  | 
6 | CN(C)[C@@H]1C(O)=C(C(N)=O)C(=O)[C@@]2(O)C(O)=C3C(=O)c4c(O)cccc4[C@@](C)(O)[C@H]3C[C@@H]12 [TETRACYCLINE] |  |  |  |  |  |  |  |  |  |  | inhibition of growth at 2.81 µM (Porphyromonas gingivalis [16]): 51%
7 | COc1ccc(Cc2cn(C)c3ccc([N+](=O)[O-])cc23)cc1C(=O)NS(=O)(=O)c1ccc2ccccc2c1 |  |  | 57% |  |  | 58% |  |  |  |  | 
8 | COc1ccc(Cc2cn(C)c3ccccc23)cc1C(=O)NS(=O)(=O)c1ccc(F)cc1 |  | inactive | 59% | 76% | 100% | 58% | inactive | 49% | Non-Toxic | inactive | Activity [17]: Non-Toxic
9 | COc1ccc(Cc2cn(C)c3ccccc23)cc1C(=O)NS(=O)(=O)c1ccc2ccccc2c1 |  | inactive |  | 76% | 100% | 58% | inactive | 49% | Toxic | inactive | Activity [17]: Non-Toxic
10 | COc1ccc(Cc2cn(C)c3ccc([N+](=O)[O-])cc23)cc1C(=O)NS(=O)(=O)c1ccc([N+](=O)[O-])cc1 | 53% | inactive | 59% | 76% | 100% | 58% | inactive | 49% | Toxic | Active | Activity [6]: Toxic; Activity (Porphyromonas gingivalis [13]): Active
11 | COc1ccc(Cc2c[nH]c3ccccc23)cc1C(=O)NS(=O)(=O)c1ccccc1F |  |  |  |  |  |  |  |  |  |  | growth inhibition (GI) (Porphyromonas gingivalis [18]; [21]): inactive
12 | CN[C@@H]1C[C@H]2O[C@@](C)([C@@H]1OC)n1c3ccccc3c3c4c(c5c6ccccc6n2c5c31)C(=O)NC4 [STAUROSPORINE] |  |  |  |  |  |  |  |  |  |  | Activity [19]: Toxic; Activity [20]: Toxic
13 | COc1ccc(Cc2cn(C)c3ccc([N+](=O)[O-])cc23)cc1C(=O)NS(=O)(=O)c1cccc([N+](=O)[O-])c1 | 53% |  | 59% |  |  | 58% |  |  |  |  | 
14 | COc1ccc(Cc2c[nH]c3ccccc23)cc1C(=O)NS(=O)(=O)c1ccc2ccccc2c1 |  |  |  |  |  |  |  |  |  |  | growth inhibition (GI) (Porphyromonas gingivalis [18]; [21]): inactive
15 | COc1ccc(Cc2cn(C)c3ccc([N+](=O)[O-])cc23)cc1C(=O)NS(=O)(=O)c1ccccc1 | 0% |  |  |  |  |  |  |  |  |  | 
16 | COc1ccc(Cc2cn(C)c3ccccc23)cc1C(=O)NS(=O)(=O)c1ccc([N+](=O)[O-])cc1 |  |  |  |  |  |  |  |  |  |  | growth inhibition (GI) (Porphyromonas gingivalis [18]; dose microM 1-100): 0%
17 | COc1ccc(Cc2cn(C)c3ccccc23)cc1C(=O)NS(=O)(=O)c1cccc([N+](=O)[O-])c1 | 18% | inactive | 50% | 76% | 100% | 58% | inactive | 49% | Non-Toxic | inactive | Activity [17]: Non-Toxic; growth inhibition (GI) (Porphyromonas gingivalis [18]; dose microM 1-100): 18%
18 | COc1ccc(Cc2cn(C)c3ccc([N+](=O)[O-])cc23)cc1C(=O)NS(=O)(=O)c1ccc(F)cc1 |  |  | 59% |  |  | 58% |  |  |  |  | 
19 | COc1ccc(Cc2cn(C)c3ccccc23)cc1C(=O)NS(=O)(=O)c1cccc(F)c1 | 14% | inactive | 57% | 76% | 100% | 73% | inactive | 49% | Non-Toxic | inactive | Activity [17]: Non-Toxic
20 | COc1ccc(Cc2c[nH]c3ccccc23)cc1C(=O)NS(=O)(=O)c1ccc(F)cc1 |  |  |  |  |  |  |  |  |  |  | growth inhibition (GI) (Porphyromonas gingivalis [18]; [21]): inactive
